From ChEMBL document CHEMBL4382255, “Design, synthesis and activity of Mnk1 and Mnk2 selective inhibitors containing thieno[2,3-d]pyrimidine scaffold” (Eur J Med Chem, 2019)
Activity calls are given as the source filed them. Unless noted, the calls are words filed in the database; no cut-off is given here.

What was measured:
Mus musculus [1] = species: Mus musculus; assay: Inhibition of MNK in mouse 3T3L1 cells assessed as reduction of eIF4E phosphorylation at 0.1 uM after 2 hrs by Western blot analysis; type: cell-based
In short: (§1)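 Mouse 3T3-L1 pre-adipocytes (DMEM high glucose, 10% heat-inactivated FBS, 37 °C, 5% CO₂) treated 2 h with compounds at 3 μM or lower concentrations down to 0.1 μM final; DMSO vehicle 0.03-0.05% final. RIPA lysates cleared, equal protein resolved by SDS-PAGE, immunoblotted for P-eIF4E and total eIF4E, fluorescent secondary detection.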

3T3-L1 = assay: Effect on total eIF4E protein level in mouse 3T3L1 cells at 3 uM after 2 hrs by Western blot analysis; type: ADME, cell-based; conditions: 3t3-l1, 2 h; in short: as §1
Mus musculus [2] = species: Mus musculus; assay: Inhibition of MNK in mouse 3T3L1 cells assessed as reduction of eIF4E phosphorylation at 3 uM after 2 hrs by Western blot analysis; type: cell-based; in short: as §1
Mus musculus [3] = species: Mus musculus; assay: Inhibition of mTORC2 in mouse 3T3L1 cells assessed as reduction in PKB phosphorylation at Ser473 residue at 0.1 to 5 uM after 2 hrs by Western blot analysis; type: cell-based
In short: (§2)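 3T3-L1 cells treated 2 h with inhibitor at indicated concentrations (DMSO <0.05% v/v). RIPA lysates, equal protein by Bradford, SDS-PAGE and western blot with phospho-specific antibodies (ERK, RSK, PKB Ser473, 4E-BP1, rpS6); fluorescent secondary imaging. Quantified from three independent experiments, SEM error bars.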

[4] = biological target: MAP kinase-interacting serine/threonine-protein kinase 2 (Mus musculus) (UniProt Q8CDB0); assay: Inhibition of MNK2 in MNK1-knockout C57BL/6J mouse embryonic fibroblasts assessed as decrease in eIF4E phosphorylation at 0.003 to 0.03 uM after 2 hrs by Western blot analysis
MAP kinase-interacting serine/threonine-protein kinase 2 (Mus musculus), sequence (Q8CDB0 whole entry): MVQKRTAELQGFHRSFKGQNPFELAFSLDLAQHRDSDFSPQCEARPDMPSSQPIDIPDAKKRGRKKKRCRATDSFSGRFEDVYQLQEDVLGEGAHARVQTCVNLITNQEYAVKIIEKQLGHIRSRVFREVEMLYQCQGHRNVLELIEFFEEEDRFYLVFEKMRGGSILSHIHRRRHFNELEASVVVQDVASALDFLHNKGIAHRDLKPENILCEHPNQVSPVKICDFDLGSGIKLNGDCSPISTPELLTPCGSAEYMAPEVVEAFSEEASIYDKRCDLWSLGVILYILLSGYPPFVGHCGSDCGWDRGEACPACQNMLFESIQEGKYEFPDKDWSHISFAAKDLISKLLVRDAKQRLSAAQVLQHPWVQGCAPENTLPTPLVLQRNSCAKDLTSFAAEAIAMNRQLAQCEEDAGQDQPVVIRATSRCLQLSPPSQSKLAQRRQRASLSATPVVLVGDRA
In short: (§3)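 MEFs from E13.5 C57BL/6J embryos, wild-type, MNK1-KO or MNK2-KO (DMEM, 10% FBS), treated 2 h with inhibitor at indicated concentrations, including a lower-concentration series in MNK1-KO cells; CGP57380 at 50 μM as reference. Lysates analysed by SDS-PAGE/western blot for P-eIF4E; quantified from three independent experiments, SEM.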

Mus musculus [5] = species: Mus musculus; assay: Inhibition of ERK signalling in mouse 3T3L1 cells assessed as reduction in RSK phosphorylation at […] residue at 0.1 to 5 uM after 2 hrs by Western blot analysis; type: cell-based; in short: as §2
Mus musculus [6] = species: Mus musculus; assay: Inhibition of mTORC1 in mouse 3T3L1 cells assessed as reduction in 4EBP1 at Ser65 residue phosphorylation at 0.1 to 5 uM after 2 hrs by Western blot analysis; type: cell-based; in short: as §2
[7] = biological target: MAP kinase-interacting serine/threonine-protein kinase 1 (Homo sapiens) (UniProt Q9BUB5); assay: Inhibition of GST-fused MNK1a (unknown origin) expressed in HEK293 cells using eIF4E as substrate after 30 mins by Western blot analysis; type: cell-based
MAP kinase-interacting serine/threonine-protein kinase 1 (Homo sapiens), sequence (Q9BUB5 whole entry, looked up, the tested form may be a part): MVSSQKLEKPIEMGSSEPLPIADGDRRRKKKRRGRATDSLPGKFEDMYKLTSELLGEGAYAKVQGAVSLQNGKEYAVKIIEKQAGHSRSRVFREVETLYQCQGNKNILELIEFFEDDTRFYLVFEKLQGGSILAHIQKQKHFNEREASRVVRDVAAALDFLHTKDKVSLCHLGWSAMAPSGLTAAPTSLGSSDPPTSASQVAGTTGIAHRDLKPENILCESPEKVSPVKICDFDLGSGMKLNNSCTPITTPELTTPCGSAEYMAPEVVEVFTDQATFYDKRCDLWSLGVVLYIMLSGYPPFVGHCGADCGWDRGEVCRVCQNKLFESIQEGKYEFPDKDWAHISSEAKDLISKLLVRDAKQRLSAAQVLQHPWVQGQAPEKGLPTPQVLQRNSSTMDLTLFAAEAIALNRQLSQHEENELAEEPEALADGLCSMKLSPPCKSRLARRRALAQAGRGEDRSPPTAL
In short: (§4)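 GST-MNK1a or GST-MNK2a expressed in transfected HEK293 cells, purified by glutathione pull-down. Incubated in 25 mM Tris-HCl pH 7.5, 50 mM KCl, 2 mM MgCl₂ with 20 µM ATP and 65 ng E. coli-expressed eIF4E, 30 °C, 30 min, ± inhibitor. Stopped with sample buffer; immunoblotted for P-eIF4E Ser209, eIF4E and GST. Conditions pre-set within linear range.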

[8] = biological target: MAP kinase-interacting serine/threonine-protein kinase 1 (Mus musculus) (UniProt O08605); assay: Inhibition of MNK1 in C57BL/6J mouse embryonic fibroblasts assessed as decrease in eIF4E phosphorylation at 5 uM after 2 hrs by Western blot analysis; in short: as §3
MAP kinase-interacting serine/threonine-protein kinase 1 (Mus musculus), sequence (O08605 whole entry, the tested form may be a part): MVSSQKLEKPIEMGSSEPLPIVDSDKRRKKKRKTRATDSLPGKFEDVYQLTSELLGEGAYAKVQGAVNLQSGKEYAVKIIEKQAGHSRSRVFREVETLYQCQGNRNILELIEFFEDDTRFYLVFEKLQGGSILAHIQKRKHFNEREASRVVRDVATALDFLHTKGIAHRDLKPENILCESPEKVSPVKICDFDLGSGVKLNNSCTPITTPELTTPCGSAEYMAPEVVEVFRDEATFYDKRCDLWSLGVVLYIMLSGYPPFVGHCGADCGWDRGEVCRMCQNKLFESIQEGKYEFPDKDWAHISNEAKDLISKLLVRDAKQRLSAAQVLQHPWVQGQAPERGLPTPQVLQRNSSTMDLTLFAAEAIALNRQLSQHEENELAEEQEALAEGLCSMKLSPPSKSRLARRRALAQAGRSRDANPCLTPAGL

Mus musculus [9] = species: Mus musculus; assay: Inhibition of mTORC1 in mouse 3T3L1 cells assessed as reduction in rpS6 phosphorylation at Ser240/244 residues at 0.1 to 5 uM after 2 hrs by Western blot analysis; type: cell-based; in short: as §2
[10] = biological target: T1, MAP kinase-interacting serine/threonine-protein kinase 1/2 (Homo sapiens) (UniProt Q9HBH9+Q9BUB5); assay: Inhibition of MNK in human MDA-MB-231 cells assessed as decrease in eIF4E phosphorylation at 1 uM after 2 hrs by Western blot analysis; type: cell-based
In short: (§5)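 MDA-MB-231 cells treated with inhibitor at indicated concentrations for 2 h, or at 3 μM for times up to 72 h (DMSO vehicle <0.05%). Cells lysed in RIPA buffer; supernatants analysed by SDS-PAGE and western blot for P-eIF4E and total eIF4E. CGP57380 at 30 μM as reference.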

MDA-MB-231 = assay: Antimigratory activity against human MDA-MB-231 cells after 24 hrs by DAPI staining-based Transwell assay; type: functional, cell-based
In short: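 MDA-MB-231 cells pre-treated with inhibitor 60 min, then 3 x 10⁵ cells seeded into 8 μm-pore Transwell inserts pre-coated with 10 μg/ml collagen (collagen as attractant). After 24 h, migrated cells in bottom well stained with DAPI, imaged at ×10 and counted. Triplicate assays, mean ± SEM.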

[11] = biological target: MAP kinase-interacting serine/threonine-protein kinase 1 (Mus musculus) (UniProt O08605); assay: Inhibition of MNK1 in MNK2-knockout C57BL/6J mouse embryonic fibroblasts assessed as decrease in eIF4E phosphorylation at 0.3 to 5 uM after 2 hrs by Western blot analysis; in short: as §3
[12] = biological target: MAP kinase-interacting serine/threonine-protein kinase 2 (Homo sapiens) (UniProt Q9HBH9); assay: Inhibition of GST-fused MNK2a (unknown origin) expressed in HEK293 cells using eIF4E as substrate after 30 mins by Western blot analysis; type: cell-based; in short: as §4
MAP kinase-interacting serine/threonine-protein kinase 2 (Homo sapiens), sequence (Q9HBH9 whole entry, looked up, the tested form may be a part): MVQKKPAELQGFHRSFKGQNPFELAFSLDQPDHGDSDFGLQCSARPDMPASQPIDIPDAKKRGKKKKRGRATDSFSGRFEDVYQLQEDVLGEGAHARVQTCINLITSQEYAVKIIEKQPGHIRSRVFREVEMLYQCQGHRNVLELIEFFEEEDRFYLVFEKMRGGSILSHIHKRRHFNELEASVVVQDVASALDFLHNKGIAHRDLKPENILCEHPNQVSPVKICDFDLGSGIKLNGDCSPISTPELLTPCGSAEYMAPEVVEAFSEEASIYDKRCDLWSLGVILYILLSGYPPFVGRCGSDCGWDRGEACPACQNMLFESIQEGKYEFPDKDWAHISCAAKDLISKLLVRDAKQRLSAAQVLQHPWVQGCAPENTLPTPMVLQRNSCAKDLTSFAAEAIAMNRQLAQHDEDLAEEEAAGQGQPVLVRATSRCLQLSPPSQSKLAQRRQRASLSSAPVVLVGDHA

[13] = biological target: MAP kinase-interacting serine/threonine-protein kinase 1 (Mus musculus) (UniProt O08605); assay: Inhibition of MNK1 in C57BL/6J mouse embryonic fibroblasts assessed as decrease in eIF4E phosphorylation at 0.1 to 0.3 uM after 2 hrs by Western blot analysis relative to control; in short: as §3
[14] = biological target: T1, MAP kinase-interacting serine/threonine-protein kinase 1/2 (Homo sapiens); assay: Inhibition of MNK in human MDA-MB-231 cells assessed as decrease in eIF4E phosphorylation at 3 uM up to 72 hrs by Western blot analysis; type: cell-based; in short: as §5
[15] = biological target: Mitogen-activated protein kinase 1 and 3 (ERK2 and ERK1) (Mus musculus) (UniProt P63085+Q63844); assay: Inhibition of ERK1/2 phosphorylation at Thr202/Tyr204 residues in mouse 3T3L1 cells at 0.1 to 5 uM after 2 hrs by Western blot analysis; type: cell-based; in short: as §2
Mitogen-activated protein kinase 1 and 3 (ERK2 and ERK1) (Mus musculus), sequence (P63085 whole entry, looked up): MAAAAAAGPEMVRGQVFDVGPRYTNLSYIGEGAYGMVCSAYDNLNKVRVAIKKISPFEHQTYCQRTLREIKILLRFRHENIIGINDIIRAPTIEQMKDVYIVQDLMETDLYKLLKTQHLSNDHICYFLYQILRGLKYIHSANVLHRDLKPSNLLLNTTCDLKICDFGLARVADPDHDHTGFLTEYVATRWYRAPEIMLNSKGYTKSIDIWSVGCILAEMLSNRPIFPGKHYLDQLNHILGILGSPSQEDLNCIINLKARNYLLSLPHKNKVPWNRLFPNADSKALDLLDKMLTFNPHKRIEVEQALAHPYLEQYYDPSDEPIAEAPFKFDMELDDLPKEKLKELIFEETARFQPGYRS
Mitogen-activated protein kinase 1 and 3 (ERK2 and ERK1) (Mus musculus), sequence (Q63844 whole entry, looked up): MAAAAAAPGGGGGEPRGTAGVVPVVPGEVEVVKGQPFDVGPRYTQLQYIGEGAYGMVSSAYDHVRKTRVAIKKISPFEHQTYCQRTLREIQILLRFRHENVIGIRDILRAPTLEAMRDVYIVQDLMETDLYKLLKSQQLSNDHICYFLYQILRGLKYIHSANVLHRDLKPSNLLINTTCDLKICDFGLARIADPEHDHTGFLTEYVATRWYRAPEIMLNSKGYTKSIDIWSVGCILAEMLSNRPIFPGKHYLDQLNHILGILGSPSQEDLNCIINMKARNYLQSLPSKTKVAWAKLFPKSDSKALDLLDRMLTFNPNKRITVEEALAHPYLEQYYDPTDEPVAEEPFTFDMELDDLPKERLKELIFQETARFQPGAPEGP

[16] = biological target: MAP kinase-interacting serine/threonine-protein kinase 2 (Mus musculus) (UniProt Q8CDB0); assay: Inhibition of MNK2 in C57BL/6J mouse embryonic fibroblasts assessed as decrease in eIF4E phosphorylation at 5 uM after 2 hrs by Western blot analysis; in short: as §3
[17] = biological target: MAP kinase-interacting serine/threonine-protein kinase 2 (Mus musculus) (UniProt Q8CDB0); assay: Inhibition of MNK2 in MNK1-knockout C57BL/6J mouse embryonic fibroblasts assessed as decrease in eIF4E phosphorylation at 0.5 uM after 2 hrs by Western blot analysis; in short: as §3

Structure (SMILES) | Activity (3T3-L1) | MNK inhibition (active/not active) (Mus musculus [2]) | further results
Cc1c(C(=O)NCC(C)(C)CN(C)C)sc2ncnc(Nc3ccc(F)cc3OC(C)C)c12 | Non-Toxic | Active | inhibition of eIF4E phosphorylation (active/not active) (Mus musculus [1]): inactive
Cc1c(C(=O)NCCc2c[nH]cn2)sc2ncnc(Nc3ccc(F)cc3OC(C)C)c12 | Non-Toxic | Active | inhibition of eIF4E phosphorylation (active/not active) (Mus musculus [1]): inactive
COc1cc(F)ccc1Nc1ncnc2sc(C(=O)N3CCCCC3)c(C)c12 | Non-Toxic | Active | –
COc1cc(F)ccc1Nc1ncnc2sc(C(=O)NCCCO)c(C)c12 | Non-Toxic | Active | –
Cc1c(C(=O)OCCCO)sc2ncnc(Nc3ccc(F)cc3OC(C)C)c12 | Non-Toxic | Active | –
Cc1c(C(=O)NCCCN(C)C)sc2ncnc(Nc3ccc(F)cc3OC(C)C)c12 | – | Active | –
Cc1c(C(=O)N2CCN(C)CC2)sc2ncnc(Nc3ccc(F)cc3OC(C)C)c12 | Non-Toxic | Active | –
Cc1c(C(=O)OCCO)sc2ncnc(Nc3ccc(F)cc3OC(C)C)c12 | – | Active | –
Cc1c(C(=O)OCCc2ccccc2)sc2ncnc(Nc3ccc(F)cc3OC(C)C)c12 | Non-Toxic | Active | –
COc1cc(F)ccc1Nc1ncnc2sc(C(=O)NCC(C)(C)CN(C)C)c(C)c12 | Non-Toxic | – | –
COc1cc(F)ccc1Nc1ncnc2sc(C(=O)NCCc3c[nH]cn3)c(C)c12 | Non-Toxic | Active | –
Cc1c(C(=O)N2CCCCC2)sc2ncnc(Nc3ccc(F)cc3OC(C)C)c12 | Non-Toxic | Active | –
Cc1c(C(=O)N2CCCC2)sc2ncnc(Nc3ccc(F)cc3OC(C)C)c12 | Non-Toxic | Active | –
COc1cc(F)ccc1Nc1ncnc2sc(C(=O)NCCCN3CCCC3)c(C)c12 | Non-Toxic | Active | –
Cc1c(C(=O)NCCc2ccncc2)sc2ncnc(Nc3ccc(F)cc3OC(C)C)c12 | Non-Toxic | Active | inhibition of eIF4E phosphorylation (active/not active) (Mus musculus [1]): inactive
Cc1c(C(=O)NC2CCCCC2)sc2ncnc(Nc3ccc(F)cc3OC(C)C)c12 | Non-Toxic | Active | –
COc1cc(F)ccc1Nc1ncnc2sc(C(=O)N3CCN(C)CC3)c(C)c12 | Non-Toxic | Active | –
COc1cc(F)ccc1Nc1ncnc2sc(C(=O)NCCCN(C)C)c(C)c12 | – | inactive | –
Cc1c(C(=O)NCCCN(C)C)sc2ncnc(Nc3ccc(F)cc3OC(C)CF)c12 (configuration not stated) | Non-Toxic | Active | inhibition (Mus musculus [3]): inactive; inhibition [4]: Active; inhibition (Mus musculus [5]): inactive; inhibition (Mus musculus [6]): inactive; inhibition [7]: Active; inhibition [8]: 100%; inhibition (Mus musculus [9]): inactive; inhibition [10]: 100%; inhibition (MDA-MB-231): Active; inhibition [11]: Active; inhibition [12]: Active; inhibition [13]: 50%; inhibition [14]: Active; inhibition [15]: inactive; inhibition of eIF4E phosphorylation (active/not active) (Mus musculus [1]): Active; inhibition [16]: 100%; inhibition [17]: Active
Cc1c(C(=O)N2CCOCC2)sc2ncnc(Nc3ccc(F)cc3OC(C)C)c12 | Non-Toxic | Active | –
Cc1c(C(=O)NCCCN2CCOCC2)sc2ncnc(Nc3ccc(F)cc3OC(C)C)c12 | Non-Toxic | Active | inhibition of eIF4E phosphorylation (active/not active) (Mus musculus [1]): inactive
COc1cc(F)ccc1Nc1ncnc2sc(C(=O)N3CCCC3)c(C)c12 | Non-Toxic | Active | –
COc1cc(F)ccc1Nc1ncnc2sc(C(=O)OCCO)c(C)c12 | Non-Toxic | – | –
COC(=O)c1sc2ncnc(Nc3ccc(F)cc3OC(C)C)c2c1C | – | inactive | –
Cc1c(C(=O)NCCCO)sc2ncnc(Nc3ccc(F)cc3OC(C)C)c12 | – | Active | –
COc1cc(F)ccc1Nc1ncnc2sc(C(=O)NCCc3ccncc3)c(C)c12 | Non-Toxic | Active | –
COc1cc(F)ccc1Nc1ncnc2sc(C(=O)NCCCN3CCOCC3)c(C)c12 | Non-Toxic | Active | –
COc1cc(F)ccc1Nc1ncnc2sc(C(=O)NC3CCCCC3)c(C)c12 | Non-Toxic | Active | –
COc1cc(F)ccc1Nc1ncnc2sc(C(=O)N3CCOCC3)c(C)c12 | Non-Toxic | Active | –
